Data on 23 compounds can be found in ChEMBL document CHEMBL1125710, “Structure/activity and molecular modeling studies of the lophotoxin family of irreversible nicotinic receptor antagonists” (J Med Chem, 1991).

Where “and” joins values, the source holds several entries; their conditions need not be identical. Equal values may be shown once. Calls of active or inactive are those of the source. The calls are words filed in the database; no cut-off is given here.

Experiment [1] has as its target T1, Acetylcholine receptor (Torpedo californica, UniProt P02710+P02712+P02714+P02718). Put plainly: In vitro ability to inhibit the binding of [125I]alpha-bungarotoxin to Nicotinic acetylcholine receptor on membranes prepared from the electric organs of Torpedo californica. The class given is tissue-based, Tetronarce californica, Electric organ. An outline of the steps: (§1)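 Torpedo californica electric-organ membranes (ca. 1.0 pmol α-toxin sites) in 10 mM sodium phosphate pH 7.4 with 1.0 mM EDTA and 1.0 mM EGTA. Analogue in DMSO reacted 2 or 16 h at 23 °C, then 2-5-fold molar excess [125I]-α-bungarotoxin for 60 min. Duplicate aliquots filtered on DE81, washed, gamma-counted. Apparent EC50 is 50% inhibition of specific binding.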

The target in experiment [2] is T1, Acetylcholine receptor. Put plainly: In vitro ability to inhibit the binding of [125I]-alpha-bungarotoxin to nicotinic acetylcholine receptor on membranes prepared from the electric organs of Torpedo californica. In kind it is tissue-based, Tetronarce californica, Electric organ. In outline: as §1
Experiment [3] addresses Acetylcholine receptor (Torpedo californica) (UniProt P02710+P02712+P02718+P02714). Briefly: In vitro ability to inhibit the binding of [125I]alpha-bungarotoxin to nicotinic acetylcholine receptor on membranes prepared from the electric organs of Torpedo californica; Not active. The settings on record: Tetronarce californica. An outline of the steps:
as §1

Experiment [4] addresses T1, Acetylcholine receptor. Briefly: In vitro inhibition of [125I]alpha-bungarotoxin binding to nicotinic acetylcholine receptor of Torpedo californica electric organ membranes. In kind it is tissue-based, Tetronarce californica. An outline of the steps:
as §1

T1 sequence (P02710 whole entry): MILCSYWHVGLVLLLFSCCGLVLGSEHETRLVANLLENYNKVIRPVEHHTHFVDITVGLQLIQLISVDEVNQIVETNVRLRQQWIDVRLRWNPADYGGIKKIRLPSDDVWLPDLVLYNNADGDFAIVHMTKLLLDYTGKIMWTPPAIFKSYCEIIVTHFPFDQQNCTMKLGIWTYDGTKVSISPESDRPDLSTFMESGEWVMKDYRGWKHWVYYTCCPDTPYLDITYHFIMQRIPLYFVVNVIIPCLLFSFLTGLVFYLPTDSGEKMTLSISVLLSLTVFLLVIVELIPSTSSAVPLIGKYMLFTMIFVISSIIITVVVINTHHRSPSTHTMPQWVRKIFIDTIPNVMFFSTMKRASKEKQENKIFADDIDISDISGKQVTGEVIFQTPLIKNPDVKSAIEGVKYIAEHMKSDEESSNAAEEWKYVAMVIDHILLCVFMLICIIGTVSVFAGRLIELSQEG
T1 sequence (P02712 whole entry): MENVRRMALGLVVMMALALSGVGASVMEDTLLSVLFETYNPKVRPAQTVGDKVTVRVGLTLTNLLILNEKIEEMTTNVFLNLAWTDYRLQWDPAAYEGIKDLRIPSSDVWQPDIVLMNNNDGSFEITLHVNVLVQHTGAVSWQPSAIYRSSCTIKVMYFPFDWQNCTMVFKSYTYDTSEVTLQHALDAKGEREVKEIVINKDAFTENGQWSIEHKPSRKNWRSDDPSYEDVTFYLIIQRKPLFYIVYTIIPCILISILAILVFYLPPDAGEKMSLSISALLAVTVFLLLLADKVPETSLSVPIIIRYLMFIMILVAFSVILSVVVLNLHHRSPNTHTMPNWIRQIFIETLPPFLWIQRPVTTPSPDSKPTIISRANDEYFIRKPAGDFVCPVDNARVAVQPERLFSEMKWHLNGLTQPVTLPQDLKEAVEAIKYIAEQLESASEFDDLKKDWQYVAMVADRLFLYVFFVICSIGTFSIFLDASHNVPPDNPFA
T1 sequence (P02718 whole entry): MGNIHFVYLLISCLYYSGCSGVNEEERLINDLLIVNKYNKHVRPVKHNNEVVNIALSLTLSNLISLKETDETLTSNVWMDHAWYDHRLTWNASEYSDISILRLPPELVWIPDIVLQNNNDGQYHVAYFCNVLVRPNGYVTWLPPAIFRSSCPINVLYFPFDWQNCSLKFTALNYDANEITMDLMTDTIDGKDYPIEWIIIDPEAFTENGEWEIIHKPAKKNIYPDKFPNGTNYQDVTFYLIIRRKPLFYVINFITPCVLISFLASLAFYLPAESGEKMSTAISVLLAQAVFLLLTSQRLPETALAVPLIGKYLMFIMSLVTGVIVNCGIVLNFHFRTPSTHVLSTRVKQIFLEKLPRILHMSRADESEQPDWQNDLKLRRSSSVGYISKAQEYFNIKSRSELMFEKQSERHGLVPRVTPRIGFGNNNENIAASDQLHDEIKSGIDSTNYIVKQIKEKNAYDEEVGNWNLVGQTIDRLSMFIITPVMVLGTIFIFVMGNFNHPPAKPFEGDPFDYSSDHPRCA
T1 sequence (P02714 whole entry): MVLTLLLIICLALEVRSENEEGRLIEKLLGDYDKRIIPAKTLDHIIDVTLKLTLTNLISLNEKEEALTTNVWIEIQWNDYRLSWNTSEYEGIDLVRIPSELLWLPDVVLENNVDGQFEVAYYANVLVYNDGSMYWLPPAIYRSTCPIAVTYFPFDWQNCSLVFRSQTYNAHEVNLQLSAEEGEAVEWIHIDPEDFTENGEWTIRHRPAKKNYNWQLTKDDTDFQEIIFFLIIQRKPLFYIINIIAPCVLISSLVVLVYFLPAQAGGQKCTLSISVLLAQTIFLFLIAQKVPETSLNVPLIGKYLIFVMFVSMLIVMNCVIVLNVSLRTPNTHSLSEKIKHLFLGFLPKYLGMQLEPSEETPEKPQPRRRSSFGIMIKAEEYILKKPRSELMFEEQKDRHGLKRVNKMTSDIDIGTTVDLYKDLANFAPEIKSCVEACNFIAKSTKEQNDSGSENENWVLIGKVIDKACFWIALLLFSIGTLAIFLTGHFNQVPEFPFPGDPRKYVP

For the compound `C=C(C=O)[C@H]1C[C@H](OC(C)=O)[C@@]23O[C@@H]2[C@@H](C[C@]2(C)O[C@H]2C2=CC(C)=C(O2)[C@@H]1OC(C)=O)OC3=O`, the EC50 (in general, the concentration giving half of the maximal effect) in experiment [1] was 2.88 µM and 9.33 µM. Take `COc1cc2c3cc1Oc1cc(ccc1O)C[C@@H]1c4c(cc(OC)c(O)c4Oc4ccc(cc4)C[C@@H]3N(C)CC2)CC[N+]1(C)C`: the EC50 in experiment [2] is 3200 µM. That is a millimolar value. With `C=C(CO)[C@H]1C[C@H](O)[C@@]23O[C@@H]2[C@@H](CC2(C)O[C@H]2C2=CC(C)=C(O2)[C@@H]1OC(C)=O)OC3O` (single isomer, unassigned), the “Log EC50” value in experiment [3] was “inactive”. Turning to `C=C(C)[C@@H]1CC2=C(C(=O)OC)C=C(O2)[C@@H]2O[C@@]2(C)C[C@H]2OC(=O)[C@@]3(O[C@H]23)[C@@H](OC(C)=O)C1`, in experiment [4], the EC50 was 126 µM. On to `C=C(C)[C@@H]1CC2=C(CO)C=C(O2)[C@@H]2O[C@@]2(C)C[C@H]2OC(=O)[C@@]3(O[C@H]23)[C@@H](OC(C)=O)C1`, for which the EC50 in experiment [4] is 44.7 µM. Against the preceding compound, the EC50 is about 2.8-fold lower.

With `C=C(C)[C@H]1CC2O[C@@](O)(/C(C)=C\C(=O)/C=C(/C)C[C@H]3OC(=O)[C@@]24O[C@H]34)[C@@H]1OC(C)=O`, in experiment [3], the “Log EC50” value was “inactive”.

In experiment [4], `C=C(C)[C@H]1C[C@H](OC(C)=O)C2=C[C@@H](C[C@]3(C)O[C@H]3C3=CC(C)=C(O3)[C@@H]1OC(C)=O)OC2=O` showed a 50% effective concentration (EC50) of 14.5 µM. For the compound `COC(=O)c1cc2oc1C[C@@H](C(C)C)CCC1C[C@@H](C[C@](C)(O)C2)OC1=O`, the “Log EC50” value in experiment [3] was “inactive”. With `C=C(CO)[C@H]1C[C@H](OC(C)=O)[C@@]23O[C@@H]2[C@@H](CC2(C)O[C@H]2C2=CC(C)=C(O2)[C@@H]1O)OC3=O` (single isomer, unassigned), in experiment [4], the EC50 was 81.3 µM. On to `C=C(CO)[C@H]1C[C@H](OC(C)=O)[C@@]23O[C@@H]2[C@@H](CC2(C)O[C@H]2C2=CC(C)=C(O2)[C@@H]1OC(C)=O)OC3O` (single isomer, unassigned), for which the “Log EC50” value in experiment [3] was “inactive”. `C=C(C=O)[C@@H]1CC2=C(C(=O)OC)C=C(O2)[C@@H]2O[C@@]2(C)C[C@H]2OC(=O)[C@@]3(O[C@H]23)[C@@H](OC(C)=O)C1`: the concentration giving a half-maximal response (EC50) in experiment [4] was 105 µM. In the case of `CC(=O)O[C@H]1C[C@H](C2(C)CO2)[C@@H](OC(C)=O)C2=C(C)C=C(O2)[C@@H]2O[C@@]2(C)C[C@H]2OC(=O)[C@@]13O[C@H]23` (stereo partly drawn), in experiment [4], a half-maximal response (EC50) required 25.1 µM. Still for that read-out and setting: with `C=C(CO)[C@H]1C[C@H](OC(C)=O)[C@@]23O[C@@H]2[C@@H](C[C@]2(C)O[C@H]2C2=CC(C)=C(O2)[C@@H]1OC(C)=O)OC3=O` the figure was 2.09 µM; with `C=C(CO)[C@H]1C[C@H](O)[C@@]23O[C@@H]2[C@@H](C[C@]2(C)O[C@H]2C2=CC(C)=C(O2)[C@@H]1OC(C)=O)OC3=O`, 25.7 µM. On to `C=C(C(=O)OC)[C@H]1CC2O[C@@](O)(/C(C)=C\C(=O)/C=C(/C)C[C@H]3OC(=O)[C@@]24O[C@H]34)[C@@H]1OC(C)=O`, for which the “Log EC50” value in experiment [3] is “inactive”. The same measure, in the same setting: then `C=C(C)[C@H]1CCC2=C[C@@H](C[C@]3(C)O[C@H]3C3=CC(C(=O)OC)=C(C1)O3)OC2=O`, with “inactive”. In experiment [4], `C=C(C)[C@@H]1CC2=C(C(=O)OC)C=C(O2)[C@@H]2O[C@@]2(C)C[C@@H]2C=C(C(=O)O2)[C@@H](OC(C)=O)C1` [ACETOXYPUKALIDE] showed a half-maximal effective concentration (EC50) of 91.2 µM. In the case of `C=C(C)[C@@H]1CC2=C(C=O)C=C(O2)[C@@H]2O[C@@]2(C)C[C@@H]2C=C(C(=O)O2)[C@@H](OC(C)=O)C1` [DEOXYLOPHOTOXIN], in experiment [4], the EC50 was 115 µM. On to `C=C(C(=O)OC)[C@H]1C[C@H](OC(C)=O)C2=C[C@@H](C[C@]3(C)O[C@H]3C3=CC(C)=C(O3)[C@@H]1OC(C)=O)OC2=O`, for which, in experiment [4], the EC50 was 7.41 µM.

In the case of `C=C(C)[C@H]1C[C@H](OC(C)=O)[C@@]23O[C@@H]2[C@@H](C[C@](C)(O)/C=C2/C=C(C=O)C(OCC)(C1)O2)OC3=O`, in experiment [3], the “Log EC50” value was “inactive”.

`CC(=O)O[C@H]1C[C@H](C2(C)CO2)[C@@H](OC(C)=O)C2=C(C)C=C(O2)[C@@H]2O[C@@]2(C)C[C@@H]2C=C1C(=O)O2` (stereo partly drawn): a half-maximal effect in experiment [4] (EC50) was put at 12 µM. Take `C=C(C)[C@H]1CCC2=C[C@@H](C/C(C)=C/C3=CC(C(=O)OC)=C(C1)O3)OC2=O`: in experiment [3], the “Log EC50” value is “inactive”. Take `C=C(C)[C@H]1CCC2=C[C@@H](C[C@]3(C)O[C@H]3C3=CC(C=O)=C(C1)O3)OC2=O`: the “Log EC50” value in experiment [3] was “inactive”.
